The record followed here is ChEMBL document CHEMBL5346868 (Eur J Med Chem, 2023).

As usually defined, the EC50 is the concentration needed to bring the measured effect to its halfway point. The term CC50 denotes the concentration that lowers cell viability or growth by half. In general, IC50 refers to the midpoint of a concentration-inhibition curve.

The structures appear in SMILES notation.

The test system of data set [1] is Enterovirus A71. In words: Antiviral activity against human enterovirus 71 infected in african green monkey vero cells. It is filed as functional, organism-based. As to conditions: Enterovirus A.
Data set [2] is described as follows: Cytotoxicity against human RD cells by MTS assay. It is filed as toxicity, cell-based. The method, boiled down:
(§1)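 Treated, uninfected RD or HeLa cells are run alongside the matching enterovirus CPE assays, with viability read by MTS. CC50 is the concentration giving a 50% adverse effect on host cells.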
(In general: Tetrazolium assays rely on reduction of a dye to a coloured formazan, in cell work by metabolically active cells.)

The subject of data set [3] is Enterovirus A71. In words: Antiviral activity against human Enterovirus 71 BrCr infected in human RD cells assessed as reduction of virus induced cytopathic effect incubated for 3 days by MTS assay. As to conditions: Enterovirus A, 72 h. It is filed as functional, organism-based. In a few lines: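 Confluent RD cells (EMEM, 10% heat-inactivated FBS) are infected with ~100 CCID50 of EV71 BrCr and treated with a compound dilution series. After 3 days at 37 °C, 5% CO2, residual viability is measured by MTS. EC50 is the concentration giving 50% antiviral effect, from at least 2–3 independent experiments.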
Background: Cytopathic effects are the visible damage that an infection or toxin causes in cultured cells.

A further data set concerns Zika virus. In words: Antiviral activity against ZIKV MR766 infected in african green monkey Vero E6 cells assessed as decline in virus induced cytopathogenicity measured after 5 days by MTS based microscopic analysis. The format is functional, organism-based. As to conditions: MR766, Vero C1008, 120 h. The method, boiled down: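 Vero E6 cells (10^4/well) are seeded in MEM with 2% FCS and left to adhere overnight. Cells are then infected with ZIKV MR766 (passaged in C6/36 cells) and given 2-fold serial compound dilutions. After 5 days, CPE is scored by MTS and by microscopy of fixed, stained cells. EC50 is the 50% antiviral effect.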

The target in another data set is METTL3/METTL14 (Homo sapiens, UniProt Q86U44). The data set is described as follows: Inhibition of human recombinant full length METTL3/human N-terminal FLAG-tagged METTL14 expressed in SF9 cells assessed as methyltransferase residual activity using ssRNA 5'-rUrArC rArCrU rCrGrA rUrCrU rGrGrA rCrUrA rArArG rCrUrG rCrUrC -3' as substrate incubated for 20 mins followed by H-SAM addition measured after 2 hrs by radio isotope reaction system analysis. The method, boiled down:
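Compound is pre-incubated for 20 min at room temperature, then 1 μM [3H-methyl]SAM is added for 2 h at room temperature. Activity is reported as % remaining, screened at 100 μM, with IC50 from curve fits.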

Data set [4] can be described thus: Selectivity index, ratio of CC50 for human RD cells to EC50 for antiviral activity against human Enterovirus 71. It is filed as toxicity. As to conditions: read-out: Ratio CC50/EC50. The method, boiled down: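 SI is calculated as CC50 on uninfected RD cells divided by EC50 in the 3-day EV71 BrCr CPE-reduction MTS assay.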
The next data set concerns SARS-CoV-2. The data set is described as follows: Antiviral activity against SARS-CoV-2 BetaCoV/Belgium/GHB-03021/2020 infected in african green monkey Vero cells assessed as decline in virus induced cytopathogenicity measured after 4 days by argon laser scanning microscopic analysis. It is filed as functional, organism-based. The settings on record: Severe acute respiratory syndrome coronavirus 2, BetaCoV/Belgium/GHB-03021/2020, Vero, 96 h.

Data set [5] is described as follows: Cytotoxicity against african green monkey Vero E6 cells by MTS assay. The format is toxicity, cell-based, Vero C1008. As to conditions: chlorocebus sabaeus. The method, boiled down: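 Cytotoxicity is measured on treated, uninfected Vero E6 cells in parallel with the antiviral assays, using a standard MTS assay. CC50 is the concentration causing a 50% adverse effect on host cells.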

In data set [6] the test system is Enterovirus A71. The data set is described as follows: Antiviral activity against human enterovirus 71 87-2008. The format is functional, organism-based. The settings on record: Enterovirus A.
Data set [7] deals with Enterovirus A71. In words: Antiviral activity against human enterovirus 71 BrCr infected in human RD cells measured by colorometric based MTS/PMS method. It is filed as functional, organism-based. As to conditions: Enterovirus A. In a few lines:
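EV71 BrCr in confluent RD cells (MEM, 10% heat-inactivated FBS) infected with ~100 CCID50 and given a compound dilution series. Incubation was 3 days at 37 °C, 5% CO2, with residual viability read by MTS. EC50 is the concentration giving 50% antiviral effect. Toxicity was run in parallel on treated uninfected cells. Values are means of ≥2 independent experiments.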

The subject of the next data set is Coxsackievirus B3. In words: Antiviral activity against Coxsackievirus B3 infected in african green monkey Vero cells assessed as reduction of virus induced cytopathic effect incubated for 3 days by MTS assay. The format is functional, organism-based. The settings on record: Enterovirus B, 72 h. In a few lines: (§2)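 Same setup as the EV71 assay: confluent monolayers (Vero A for CVB3; HeLa for CVA21, EV68, HRV-A02, HRV-B14) are infected with virus and treated with a compound dilution series. Incubation is 3 days at 37 °C, 5% CO2, and residual viability is read by MTS. EC50 is the 50% effective concentration, mean of at least 2 independent experiments.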

The next data set has as its system Coxsackievirus A21. The data set is described as follows: Antiviral activity against Coxsackievirus 21 infected in human HeLa cells assessed as reduction of virus induced cytopathic effect incubated for 3 days by MTS assay. It is filed as functional, organism-based. As to conditions: Enterovirus C, 72 h. The method, boiled down: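 HeLa cells infected with coxsackievirus A21 (~100 CCID50) and treated with a compound dilution series, as in the EV71 set-up. Incubation was 3 days at 37 °C, 5% CO2, with residual viability quantified by MTS. EC50 is the concentration giving 50% antiviral effect. Values are means of ≥2 independent experiments.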

The test system of another data set is enterovirus D68. In words: Antiviral activity against Human enterovirus 68 infected in human HeLa cells assessed as reduction of virus induced cytopathic effect incubated for 3 days by MTS assay. The format is functional, organism-based. The settings on record: Enterovirus D, 72 h. The method, boiled down:
as §2

For a further data set, the system named is rhinovirus A2. The data set is described as follows: Antiviral activity against Human rhinovirus 2 infected in human HeLa cells assessed as reduction of virus induced cytopathic effect incubated for 3 days by MTS assay. The settings on record: Rhinovirus A, 72 h. It is filed as functional, organism-based. In a few lines:
as §2

Data set [8] can be described thus: Cytotoxicity against human HeLa cells by MTS assay. It is filed as toxicity, cell-based. In a few lines: as §1
Another data set has as its system rhinovirus B14. In words: Antiviral activity against Human rhinovirus 14 infected in human HeLa cells assessed as reduction of virus induced cytopathic effect incubated for 3 days by MTS assay. The format is functional, organism-based. The settings on record: Rhinovirus B, 72 h. The method, boiled down: as §2
A short description of data set [9]: Cytotoxicity against african green monkey Vero cells by MTS assay. It is filed as toxicity, cell-based. The settings on record: chlorocebus sabaeus.
Data set [10] deals with Enterovirus A71. The data set is described as follows: Antiviral activity against human enterovirus 71. The format is functional, organism-based. As to conditions: Enterovirus A.

Sequence of METTL3/METTL14 (Q86U44 whole entry): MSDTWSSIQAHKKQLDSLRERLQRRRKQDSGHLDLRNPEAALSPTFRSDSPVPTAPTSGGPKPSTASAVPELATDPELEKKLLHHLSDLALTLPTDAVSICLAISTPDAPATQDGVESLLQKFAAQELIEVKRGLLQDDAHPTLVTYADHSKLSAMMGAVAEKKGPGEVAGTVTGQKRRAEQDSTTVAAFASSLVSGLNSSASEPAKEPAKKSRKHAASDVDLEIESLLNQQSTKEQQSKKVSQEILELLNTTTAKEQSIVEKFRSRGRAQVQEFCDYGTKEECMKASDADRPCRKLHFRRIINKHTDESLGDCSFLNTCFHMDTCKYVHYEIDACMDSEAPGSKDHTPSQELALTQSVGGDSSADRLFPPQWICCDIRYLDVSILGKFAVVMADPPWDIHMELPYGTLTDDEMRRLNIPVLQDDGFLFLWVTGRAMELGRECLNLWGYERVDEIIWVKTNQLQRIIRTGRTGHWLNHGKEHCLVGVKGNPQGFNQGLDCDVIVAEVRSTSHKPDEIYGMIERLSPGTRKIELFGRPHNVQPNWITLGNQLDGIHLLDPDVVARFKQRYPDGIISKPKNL
Sequence of METTL3/METTL14 (Q9HCE5 whole entry, further chain): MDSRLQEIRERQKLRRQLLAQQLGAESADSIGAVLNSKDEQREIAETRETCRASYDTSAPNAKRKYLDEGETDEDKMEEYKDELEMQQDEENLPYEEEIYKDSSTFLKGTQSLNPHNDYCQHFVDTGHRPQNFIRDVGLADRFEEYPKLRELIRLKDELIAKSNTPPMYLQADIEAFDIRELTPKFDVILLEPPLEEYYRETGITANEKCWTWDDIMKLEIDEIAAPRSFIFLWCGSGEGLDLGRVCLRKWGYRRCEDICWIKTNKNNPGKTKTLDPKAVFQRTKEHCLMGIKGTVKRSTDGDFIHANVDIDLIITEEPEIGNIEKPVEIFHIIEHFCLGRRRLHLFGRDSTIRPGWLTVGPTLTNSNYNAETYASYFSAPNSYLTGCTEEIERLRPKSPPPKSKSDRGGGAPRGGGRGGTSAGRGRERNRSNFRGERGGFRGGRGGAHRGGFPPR

Regarding `C#C[C@@]1(O)[C@H](O)[C@@H](CO)O[C@H]1n1ccc2c(N)ncnc21`, in the data set on Enterovirus A71 [1], the EC50 was determined as 0.625 µM.

As to `OC[C@H]1O[C@@H](n2ccc3c(NCc4cccc(Cl)c4)ncnc32)[C@H](O)[C@@H]1O`, the CC50 is greater than 20 µM in data set [2] and greater than 100 µM in data set [5]. Further, the EC50 with Enterovirus A71 [3] is 0.065 µM; in the data set with Zika virus, greater than 100 µM; in the data set with SARS-CoV-2 it was greater than 100 µM. Moreover, the IC50 at METTL3/METTL14 came out at 58.8 µM. Also, the selectivity ratio in data set [4] is greater than 301.

Turning to `CCC(CC)COC(=O)[C@H](C)N[P@](=O)(OC[C@H]1O[C@@](C#N)(c2ccc3c(N)ncnn23)[C@H](O)[C@@H]1O)Oc1ccccc1`, the concentration giving a half-maximal response (EC50) turned out to be 0.058 µM in the data set with SARS-CoV-2 and 0.991 µM in the data set on Enterovirus A71 [6]. In [5], this molecule registered a 50% cytotoxic concentration (CC50) greater than 10 µM.

For `CSC[C@H]1O[C@@H](n2cnc3c(NCc4cccc(Cl)c4)ncnc32)[C@H](O)[C@@H]1O`, the values for the CC50 in data set [2] and in data set [5] were greater than 20 µM and greater than 100 µM, respectively. The EC50 was 0.53 µM in the data set on Enterovirus A71 [3], greater than 100 µM with Zika virus and greater than 100 µM in the data set on SARS-CoV-2. The IC50 on METTL3/METTL14 is 184 µM. Besides, the selectivity ratio in data set [4] is greater than 37.7.

As for `OC[C@H]1O[C@@H](n2cnc3c(NCc4cccc(C(F)(F)F)c4)ncnc32)[C@H](O)[C@@H]1O`, the concentration for a half-maximal effect (EC50) in the data set on Enterovirus A71 [7] is 0.068 µM; with Enterovirus A71 [3], 0.036 µM; in the data set on Zika virus, greater than 100 µM; with SARS-CoV-2, greater than 100 µM. Also, the cytotoxic concentration (CC50) in data set [2] and in data set [5] was greater than 100 µM throughout. In data set [4], the selectivity ratio is greater than 2770.

In the case of `OC[C@H]1O[C@@H](n2ccc3c(NCc4cccc(C(F)(F)F)c4)ncnc32)[C@H](O)[C@@H]1O`, the EC50 in the data set with Coxsackievirus B3 is greater than 100 µM; in the data set on Coxsackievirus A21, 19.9 µM; in the data set on enterovirus D68 it was 91.2 µM; in the data set with rhinovirus A2 it was greater than 100 µM; with Enterovirus A71 [3], 0.101 µM; in the data set with Zika virus, greater than 100 µM. Further, the half-maximal effective concentration (EC50) in the data set with SARS-CoV-2 and with rhinovirus B14 was greater than 100 µM in each case. Besides, the CC50 in [2], in data set [8], in data set [5] and in data set [9] was greater than 100 µM throughout. The half-inhibitory concentration (IC50) on METTL3/METTL14 turned out to be 129 µM. Besides, the selectivity ratio in [4] was greater than 1070.

As to `OC[C@H]1O[C@@H](n2cnc3c(NCc4ccccc4)ncnc32)[C@H](O)[C@@H]1O` [N6-BENZYLADENOSINE], in the data set with Enterovirus A71 [10], a half-maximal response (EC50) required 0.28 µM.

With `CC(Nc1ncnc2c1ncn2[C@@H]1O[C@H](CO)[C@@H](O)[C@H]1O)c1cccc(Cl)c1` (stereo partly drawn), the 50% effective concentration (EC50) in the data set with Coxsackievirus B3 is greater than 100 µM; in the data set on Coxsackievirus A21 it was greater than 100 µM; in the data set on enterovirus D68, greater than 100 µM; in the data set with rhinovirus A2, greater than 100 µM; in the data set on Enterovirus A71 [3], 1.07 µM; in the data set on Zika virus, greater than 100 µM. The concentration giving a half-maximal response (EC50) in the data set with SARS-CoV-2 and in the data set with rhinovirus B14 was greater than 100 µM in each case. For the same molecule, the CC50 in data set [2], in data set [8], in data set [5] and in [9] was greater than 100 µM throughout. In addition, the selectivity ratio in data set [4] is greater than 93.5.
